ChEMBL document CHEMBL3593226, “Discovery of small molecules with vasodilating characteristics and adjustable hydrolytic behavior” (Bioorg Med Chem, 2015)
Calls of active or inactive are those of the source.

Legend:
Ileum = experiment: Spasmolytic activity in potassium chloride-mediated precontracted guinea pig terminal ileum compound treated every 45 mins by chart recorder analysis; format: functional, tissue-based; details: Cavia porcellus, 0.75 h
Summary of the method: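 Guinea pig terminal ileum held at 4.9 mN resting tension and precontracted with 60 mM KCl. Compound added cumulatively every 45 min after a control period, with relaxation recorded on a chart recorder. Solvent-only effect subtracted. Stocks in distilled water or DMSO. Mean ± SEM of 3–5 experiments.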

[1] = Vasodilating activity in potassium chloride-mediated precontracted guinea pig pulmonary artery compound treated every 45 mins by chart recorder analysis; format: functional, tissue-based, Cavia porcellus
Summary of the method: (§1)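 Guinea pig aortic or pulmonary artery rings held at 19.6 mN resting tension and precontracted with 90 mM KCl. Compound added cumulatively every 45 min after a control period, with relaxation recorded on a chart recorder. Solvent-only effect subtracted. Mean ± SEM of 3–5 experiments; paired Student's t-test.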

Right cardiac atrium = experiment: Chronotropic activity in electrically-stimulated guinea pig right atrium compound treated every 45 mins by chart recorder analysis; format: functional, tissue-based; details: Cavia porcellus, 0.75 h
Summary of the method: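 Isolated guinea pig right atria, resting tension 10.37 mN. After a 30 min control period, compound added cumulatively to the bath until steady state. Rate change recorded on a chart recorder; solvent-only effect subtracted. Stocks in distilled water or DMSO. Mean ± SEM of 4–5 experiments; paired Student's t-test.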

[2] = Inotropic activity in electrically-stimulated guinea pig papillary muscle compound treated every 45 mins by chart recorder analysis; format: functional, tissue-based; details: Cavia porcellus, 0.75 h
Summary of the method: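 Guinea pig papillary muscles driven electrically at 1 Hz, 3 ms pulses, amplitude 10% above threshold; resting tension 3.92 mN. After a 30 min control period, compound added cumulatively until steady state. Contraction force recorded on a chart recorder; solvent-only effect subtracted. Mean ± SEM of 4–5 experiments; paired t-test.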

Aorta [3] = experiment: Vasodilating activity in potassium chloride-mediated precontracted guinea pig aorta compound treated every 45 mins by chart recorder analysis; format: functional, tissue-based; details: Cavia porcellus, 0.75 h; summary of the method: as §1
[4] = Stability of the compound in D2O assessed as compound remaining at 20 mg/ml at 20 degC after 24 hrs by 1H-NMR spectroscopic analysis; format: physicochemical; details: read-out: Stability
Summary of the method: (§2)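 Compound dissolved in D2O and kept at 20 °C. 1H NMR spectra taken at 1, 3, 5, 7 and 24 h, in triplicate. Compound-to-degradation-product ratio (%) used to follow hydrolysis. Half-life obtained from an equation fitted to the time-course data. Mean ± SEM of three independent experiments.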

[5] = Half life of the compound in D2O at 20 mg/ml at 20 degC by 1H-NMR spectroscopic analysis; format: physicochemical; summary of the method: as §2
[6] = Stability of the compound in D2O assessed as degradation product ratio at 20 mg/ml at 20 degC after 24 hrs by 1H-NMR spectroscopic analysis; format: ADME; summary of the method: as §2
Aorta [7] = experiment: Vasodilating activity in potassium chloride-mediated precontracted guinea pig aorta at EC50 compound incubated in sealed tube filled with distilled water at room temperature for 24 hrs prior to testing by chart recorder analysis; format: functional, tissue-based; details: Cavia porcellus
Summary of the method: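 Compound dissolved in distilled water and kept sealed at room temperature for 24 h. The solution was then added at a single concentration to guinea pig aortic rings precontracted with 90 mM KCl. Change in contraction force recorded on a chart recorder for 5 min. Mean ± SEM of three experiments.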

Aorta [8] = experiment: Vasodilating activity in potassium chloride-mediated precontracted guinea pig aorta at EC50 compound treated every 45 mins by chart recorder analysis in presence of 100 uM KATP channel inhibitor glibenclamide; format: functional
Aorta [9] = experiment: Vasodilating activity in potassium chloride-mediated precontracted guinea pig aorta at EC50 compound treated every 45 mins by chart recorder analysis in presence of 30 uM KATP channel inhibitor glibenclamide; format: functional
Aorta [10] = experiment: Vasodilating activity in potassium chloride-mediated precontracted guinea pig aorta at EC50 compound treated every 45 mins by chart recorder analysis in presence of 100 uM eNOS inhibitor nitro-L-arginine; format: functional, tissue-based; details: Cavia porcellus
[11] = Stability of the compound in D2O at 20 mg/ml at 20 degC measured over 24 hrs by 1H-NMR spectroscopic analysis; format: physicochemical; summary of the method: as §2

| SMILES | EC50 (Ileum) [µM] | EC50 [1] [µM] | EC50 (Right cardiac atrium) [µM] | EC50 [2] [µM] | EC50 (Aorta [3]) [µM] | remaining at 24 h, 20 mg/ml [4] [%] | half-life at 20 mg/ml [5] [h] | Ratio [6] | Activity (Aorta [7]) | Activity (Aorta [8]; Cavia porcellus) | Activity (Aorta [9]; Cavia porcellus) | Activity (Aorta [10]) | Activity (Aorta [8]) [%] | Activity (Aorta [9]) [%] | Stability [11] |
| --- | --- | --- | --- | --- | --- | --- | --- | --- | --- | --- | --- | --- | --- | --- | --- |
| COc1ccc(CSC(=S)n2ccnc2)cc1 | > 100 | 24 | > 100 | > 100 | 13 |  |  |  |  |  |  |  |  |  |  |
| CC(C)OC(=S)n1ccnc1 | 21 | > 100 | > 100 | > 100 | 46 |  |  |  |  |  |  |  |  |  |  |
| CC(C)CN(CC(C)C)C(=S)n1ccnc1 | 17 | 26 | 48 | 6.5 | 14 |  |  |  |  |  |  |  |  |  |  |
| CCOC(=S)OCCN(C)C | > 100 | > 100 | > 100 | > 100 | > 100 |  |  |  |  |  |  |  |  |  |  |
| CCOC(=S)OCCCN(C)C | > 100 | > 100 | > 100 | > 100 | > 100 |  |  |  |  |  |  |  |  |  |  |
| CCOC(=O)CCSC(=S)n1ccnc1 | 32 | 20 | > 100 | > 100 | 16 |  |  |  |  |  |  |  |  |  |  |
| Cc1nccn1C(=S)SCc1ccccc1 | 16 | 13 | 16 | > 100 | 3.4 |  |  |  |  |  |  |  |  |  |  |
| CN(C)CCOC(=S)OCCN(C)C | > 100 | > 100 | > 100 | > 100 | > 100 |  |  |  |  |  |  |  |  |  |  |
| S=C(OC1CCCC1)n1ccnc1 | 16 | > 100 | > 100 | > 100 | 36 |  |  |  |  |  |  |  |  |  |  |
| CCCOC(=S)OCCCN(C)C | > 100 | > 100 | > 100 | 37 | > 100 |  |  |  |  |  |  |  |  |  |  |
| CSC(=S)n1ccnc1C | 9.5 | 11 | > 100 | > 100 | 6.3 |  |  |  |  |  |  |  |  |  |  |
| O=C(OC1CCCCC1)n1ccnc1 | > 100 | > 100 | > 100 | > 100 | > 100 |  |  |  |  |  |  |  |  |  |  |
| CCCOC(=S)n1ccnc1 | 21 | 100 | > 100 | > 100 | 30 |  |  |  |  |  |  |  |  |  |  |
| COc1cc(CSC(=S)n2ccnc2)cc(OC)c1OC | 15 | 7.9 | > 100 | 27 | 3 |  |  |  |  |  |  |  |  |  |  |
| CSC(=S)n1c(C)nc2ccccc21 | 26 | 25 | > 100 | 56 | 23 |  |  |  |  |  |  |  |  |  |  |
| CCOC(=S)n1ccnc1.Cl | 4.8 | 19 | > 100 | > 100 | 53 | 26 | 6.5 | 0.35 | inactive |  |  |  |  |  |  |
| CCCOC(=S)N1CCN(C)CC1 | > 100 | > 100 | > 100 | > 100 | > 100 |  |  |  |  |  |  |  |  |  |  |
| CCCOC(=S)OCCN(C)C | > 100 | > 100 | > 100 | 58 | > 100 |  |  |  |  |  |  |  |  |  |  |
| Cl.S=C(OC1CCCCC1)n1ccnc1 | > 100 | 24 | > 100 | > 100 | 14 | 8 | 12.3 | 0.09 | inactive | inactive | inactive | inactive |  |  |  |
| CC(C)OC(=O)n1ccnc1 | > 100 | > 100 | > 100 | > 100 | > 100 |  |  |  |  |  |  |  |  |  |  |
| CCCCOC(=S)OCCCN(C)C | 17 | > 100 | > 100 | 4.3 | > 100 |  |  |  |  |  |  |  |  |  |  |
| S=C(SCc1ccccc1)n1ccnc1 | 40 | 63 | > 100 | 30 | 20 |  |  |  |  |  |  |  |  |  |  |
| C[N+](C)(C)CCOC(=S)OCC[N+](C)(C)C | > 100 | > 100 | > 100 | > 100 | > 100 |  |  |  |  |  |  |  |  |  |  |
| CCCCCCOC(=S)OCCCN(C)C | 16 | > 100 | 35 | 5.9 | > 100 |  |  |  |  |  |  |  |  |  |  |
| CCCCOC(=S)n1ccnc1 | 21 | 23 | > 100 | > 100 | 13 |  |  |  |  |  |  |  |  |  |  |
| CC(=O)OCCSC(=S)n1ccnc1 | > 100 | 24 | > 100 | 77 | 5.8 |  |  |  |  |  |  |  |  |  |  |
| S=C(N1CCCCC1)n1ccnc1 | > 100 | > 100 | > 100 | > 100 | > 100 |  |  |  |  |  |  |  |  |  |  |
| CCOC(=S)N1CCN(C)CC1 | > 100 | > 100 | > 100 | > 100 | > 100 |  |  |  |  |  |  |  |  |  |  |
| CSC(=S)n1ccnc1.Cl | 5.7 | 6.9 | > 100 | 78 | 7.8 |  |  |  |  |  |  |  | 50 | 50 | Stable |
